Experimental findings from ChEMBL document CHEMBL5236609, “Optimization of 1,2,4-Triazole-3-thiones toward Broad-Spectrum Metallo-β-lactamase Inhibitors Showing Potent Synergistic Activity on VIM- and NDM-1-Producing Clinical Isolates” (J Med Chem, 2022) are described below.

The structures appear in SMILES notation.

As usually defined, the MIC is the least concentration at which growth counts as inhibited. One may read the Kd as the constant that tells how readily two partners part at equilibrium. Usually inhibition stands for the change of the read-out against control, counted positive when it falls. Lower therefore signals a response near the control.

Assay [1] relates to Klebsiella pneumoniae. Description: Antimicrobial activity against blaVIM-4-producing multidrug-resistant Klebsiella pneumoniae VA-416/02 clinical isolate assessed as meropenem MIC using cation-adjusted Mueller-Hinton broth at 4 ug/ml by broth microdilution method (reference value: […] ug/ml). The assay is classed as functional. The conditions noted are these: dose 4 µg/ml. In outline:
(§1)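 Checkerboard broth microdilution in cation-supplemented Mueller–Hinton broth, inoculum 5×10^4 CFU/well, per CLSI. […] The average fractional inhibitory concentration index was computed from the checkerboard.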
(Broth dilution looks for growth in wells or tubes with falling amounts of substance.)

Assay [2] deals with Klebsiella pneumoniae. Description: Antimicrobial activity against blaVIM-1-producing multidrug-resistant Klebsiella pneumoniae 7023 clinical isolate assessed as meropenem MIC using cation-adjusted Mueller-Hinton broth at 2 ug/ml by broth microdilution method (reference value: […] ug/ml). The class given is functional. Conditions: dose 2 µg/ml. The procedure, abridged:
as §1

Assay [3] relates to Klebsiella pneumoniae. Description: Antimicrobial activity against blaVIM-1-producing multidrug-resistant Klebsiella pneumoniae 7023 clinical isolate assessed as meropenem MIC using cation-adjusted Mueller-Hinton broth at 4 ug/ml by broth microdilution method (reference value: […] ug/ml). Conditions: dose 4 µg/ml. The class given is functional. The procedure, abridged:
as §1

In assay [4] the test system is Klebsiella pneumoniae. The assay can be described thus: Antimicrobial activity against blaVIM-1-producing multidrug-resistant Klebsiella pneumoniae 7023 clinical isolate assessed as meropenem MIC using cation-adjusted Mueller-Hinton broth at 0.5 ug/ml by broth microdilution method (reference value: […] ug/ml). The assay is classed as functional. Conditions: dose 0.5 µg/ml. The procedure, abridged: as §1

The subject of assay [5] is Escherichia coli. Description: Antimicrobial activity against blaNDM-1-producing multidrug-resistant Escherichia coli SI-004 clinical isolate assessed as meropenem MIC using cation-adjusted Mueller-Hinton broth at 2 ug/ml by broth microdilution method (reference value: 64 ug/ml). The assay is classed as functional. The conditions noted are these: dose 2 µg/ml. In outline:
as §1

Assay [6] has as its system Klebsiella pneumoniae. The assay can be described thus: Antimicrobial activity against blaVIM-1-producing multidrug-resistant Klebsiella pneumoniae 7023 clinical isolate assessed as meropenem MIC using cation-adjusted Mueller-Hinton broth at 32 ug/ml by broth microdilution method (reference value: […] ug/ml). The class given is functional. The conditions noted are these: dose 32 µg/ml. The procedure, abridged: as §1

The test system of assay [7] is Escherichia coli. The assay can be described thus: Antimicrobial activity against blaNDM-1-producing multidrug-resistant Escherichia coli SI-004 clinical isolate assessed as meropenem MIC using cation-adjusted Mueller-Hinton broth at 16 ug/ml by broth microdilution method (reference value: 64 ug/ml). The assay is classed as functional. The conditions noted are these: dose 16 µg/ml. The procedure, abridged: as §1

The nature of assay [8]: Binding affinity to bacterial VIM-2 (unknown origin) assessed as dissociation constant by isothermal calorimetric assay. Further details: species or system Bacteria. The procedure, abridged: (§2)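 ITC at 25 °C. VIM-2 at 19 μM in 10 mM HEPES-NaOH, 0.15 M NaCl, pH 7.5 with DMSO matched to 1%, titrated with compound at 200 μM: one 0.5 μL injection, then 19 × 2 μL at 150 s intervals. Buffer dilution heats subtracted. Nonlinear fit gives n, Ka and ΔH°; values regarded as apparent.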
(Isothermal titration calorimetry measures the heat released or taken up as one component is titrated into another.)

The subject of assay [9] is Escherichia coli. Description: Antimicrobial activity against blaNDM-1-producing multidrug-resistant Escherichia coli SI-004 clinical isolate assessed as meropenem MIC using cation-adjusted Mueller-Hinton broth at 1 ug/ml by broth microdilution method (reference value: 64 ug/ml). The class given is functional. Conditions: dose 1 µg/ml. The procedure, abridged: as §1

The subject of assay [10] is Klebsiella pneumoniae. Description: Antimicrobial activity against blaVIM-1-producing multidrug-resistant Klebsiella pneumoniae 7023 clinical isolate assessed as meropenem MIC using cation-adjusted Mueller-Hinton broth at 8 ug/ml by broth microdilution method (reference value: […] ug/ml). The class given is functional. Conditions: dose 8 µg/ml. The procedure, abridged: as §1

Assay [11] deals with Bacteria. Description: Inhibition of bacterial Metallo-beta-lactamase VIM-1 (unknown origin) at 100 uM relative to control. The procedure, abridged: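 Reporter-substrate assay with purified MBL (1–70 nM final) in 50 mM HEPES pH 7.5 at 30 °C. […] Inhibitor 0.5–1000 μM final. Ki derived from the v0/vi vs [I] slope assuming competitive inhibition, or from a Dixon plot. Ki given when inhibition >70%, otherwise % inhibition at 100 μM. Triplicate.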

Assay [12] deals with Klebsiella pneumoniae. The assay can be described thus: Antimicrobial activity against blaVIM-4-producing multidrug-resistant Klebsiella pneumoniae VA-416/02 clinical isolate assessed as meropenem MIC using cation-adjusted Mueller-Hinton broth at 0.5 ug/ml by broth microdilution method (reference value: […] ug/ml). The class given is functional. Conditions: dose 0.5 µg/ml. In outline: as §1

In assay [13] the test system is Klebsiella pneumoniae. The assay can be described thus: Antimicrobial activity against blaVIM-4-producing multidrug-resistant Klebsiella pneumoniae VA-416/02 clinical isolate assessed as meropenem MIC using cation-adjusted Mueller-Hinton broth at 8 ug/ml by broth microdilution method (reference value: […] ug/ml). The assay is classed as functional. Conditions: dose 8 µg/ml. In outline: as §1

For assay [14], the system named is Klebsiella pneumoniae. The assay can be described thus: Antimicrobial activity against blaVIM-1-producing multidrug-resistant Klebsiella pneumoniae 7023 clinical isolate assessed as meropenem MIC using cation-adjusted Mueller-Hinton broth at 16 ug/ml by broth microdilution method (reference value: […] ug/ml). The conditions noted are these: dose 16 µg/ml. The class given is functional. In outline:
as §1

Assay [15] relates to Bacteria. Description: Binding affinity to bacterial VIM-2 (unknown origin) assessed as association constant by isothermal calorimetric assay. In outline:
as §2

In assay [16] the test system is Klebsiella pneumoniae. The assay can be described thus: Antimicrobial activity against blaVIM-4-producing multidrug-resistant Klebsiella pneumoniae VA-416/02 clinical isolate assessed as meropenem MIC using cation-adjusted Mueller-Hinton broth at 1 ug/ml by broth microdilution method (reference value: […] ug/ml). The assay is classed as functional. The conditions noted are these: dose 1 µg/ml. In outline: as §1

Assay [17] concerns Escherichia coli. The assay can be described thus: Antimicrobial activity against blaNDM-1-producing multidrug-resistant Escherichia coli SI-004 clinical isolate assessed as meropenem MIC using cation-adjusted Mueller-Hinton broth at 32 ug/ml by broth microdilution method (reference value: 64 ug/ml). The assay is classed as functional. The conditions noted are these: dose 32 µg/ml. The procedure, abridged: as §1

The test system of assay [18] is Escherichia coli. Description: Antimicrobial activity against blaNDM-1-producing multidrug-resistant Escherichia coli SI-004 clinical isolate assessed as meropenem MIC using cation-adjusted Mueller-Hinton broth at 4 ug/ml by broth microdilution method (reference value: 64 ug/ml). The class given is functional. Conditions: dose 4 µg/ml. In outline: as §1
Assay [19] deals with Klebsiella pneumoniae. The assay can be described thus: Antimicrobial activity against blaVIM-1-producing multidrug-resistant Klebsiella pneumoniae 7023 clinical isolate assessed as meropenem MIC using cation-adjusted Mueller-Hinton broth at 1 ug/ml by broth microdilution method (reference value: […] ug/ml). The assay is classed as functional. The conditions noted are these: dose 1 µg/ml. In outline:
as §1

Assay [20] relates to Klebsiella pneumoniae. Description: Antimicrobial activity against blaVIM-4-producing multidrug-resistant Klebsiella pneumoniae VA-416/02 clinical isolate assessed as meropenem MIC using cation-adjusted Mueller-Hinton broth at 2 ug/ml by broth microdilution method (reference value: […] ug/ml). The class given is functional. The conditions noted are these: dose 2 µg/ml. In outline:
as §1

Assay [21] deals with Escherichia coli. The assay can be described thus: Antimicrobial activity against blaNDM-1-producing multidrug-resistant Escherichia coli SI-004 clinical isolate assessed as meropenem MIC using cation-adjusted Mueller-Hinton broth at 8 ug/ml by broth microdilution method (reference value: 64 ug/ml). Conditions: dose 8 µg/ml. The assay is classed as functional. In outline: as §1

Assay [22] relates to Escherichia coli. The assay can be described thus: Antimicrobial activity against blaNDM-1-producing multidrug-resistant Escherichia coli SI-004 clinical isolate assessed as meropenem MIC using cation-adjusted Mueller-Hinton broth at 0.5 ug/ml by broth microdilution method (reference value: 64 ug/ml). The assay is classed as functional. Conditions: dose 0.5 µg/ml. In outline:
as §1

Regarding `O=C(O)[C@H](CCCn1c(-c2ccccc2)n[nH]c1=S)N(Cc1c[nH]cn1)Cc1c[nH]cn1`, the MIC in the assay on Klebsiella pneumoniae [1] is 2 µg/mL; in the assay on Klebsiella pneumoniae [2], 4 µg/mL; with Klebsiella pneumoniae [3], 2 µg/mL; with Klebsiella pneumoniae [4] it was 16 µg/mL; in the assay with Escherichia coli [5], 64 µg/mL; in the assay on Klebsiella pneumoniae [6], 0.03 µg/mL. Further, the MIC was 0.06 µg/mL in the assay with Escherichia coli [7]; 64 µg/mL with Escherichia coli [9]; 1 µg/mL with Klebsiella pneumoniae [10]; 16 µg/mL in the assay with Klebsiella pneumoniae [12]; 1 µg/mL in the assay with Klebsiella pneumoniae [13]; 0.06 µg/mL with Klebsiella pneumoniae [14]. The MIC was 8 µg/mL in the assay on Klebsiella pneumoniae [16]; 0.03 µg/mL with Escherichia coli [17]; 32 µg/mL in the assay with Escherichia coli [18]; 8 µg/mL with Klebsiella pneumoniae [19]; 4 µg/mL with Klebsiella pneumoniae [20]; 32 µg/mL with Escherichia coli [21]. Further, in the assay on Escherichia coli [22], the MIC is 64 µg/mL. Besides, the Kd in assay [8] amounted to 0.7 µM. The inhibition in the assay with Bacteria [11] turned out to be 57%. In addition, the Ka in the assay with Bacteria [15] is 1.4 10^6/M.
